Source: ChEMBL document CHEMBL1141679, “Design, synthesis, biochemical, and biological evaluation of nitrogen-containing trifluoro structural modifications of combretastatin A-4” (Bioorg Med Chem Lett, 2008)
Values after ≈ are worked out from the molar mass of the structure shown.

Tests used:
[1] = tested on: NCI-H460; assay: Cytotoxicity against human NCI-H460 cells after 48 hrs by SRB assay; assay type: functional; conditions: NCI-H460, 48 h
In short: (§1)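 Cells were seeded in culture medium with 5% fetal bovine serum and incubated 24 h, then serial dilutions of compound were added. After 48 h, cells were fixed with trichloroacetic acid and stained with sulforhodamine B, and optical density was read on a plate reader. GI50 is the concentration giving a 50% reduction in net protein increase, calculated from optical density.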

[2] = Inhibition of calf brain tubulin polymerization; set-up: species or system Bos taurus
In short: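 Tubulin was purified from calf brain. Assembly was followed by turbidity at 350 nm. IC50 was obtained by nonlinear regression of the data.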

[3] = tested on: DU-145; assay: Cytotoxicity against human DU145 cells after 48 hrs by SRB assay; assay type: functional; conditions: DU-145, 48 h; in short: as §1

Row | SMILES | GI50 [1] [µg/mL] | IC50 [2] [nM] | GI50 [3] [µg/mL]
1 | COc1ccc(/C=C\c2cc(F)c(F)c(F)c2)cc1N | 0.11 (≈ 0.394 µM) | 2900 | 0.072 (≈ 0.258 µM)
2 | COc1ccc(/C=C\c2cc(OC)c(OC)c(OC)c2)cc1O [COMBRETASTATIN A4] | 0.0006 (≈ 0.0019 µM) |  | 0.0008 (≈ 0.00253 µM)
3 | COc1ccc(/C=C\c2cc(F)c(F)c(F)c2)cc1[N+](=O)[O-] | > 5 | > 40000 | > 5
4 | COc1ccc(/C=C/c2cc(F)c(F)c(F)c2)c([N+](=O)[O-])c1 | > 5 |  | > 5
5 | COc1ccc(/C=C\c2cc(F)c(F)c(F)c2)cc1O | 0.2 (≈ 0.714 µM) | 4500 | 0.04 (≈ 0.143 µM)
6 | COc1ccc(/C=C\c2cc(OC)c(OC)c(OC)c2)cc1N | 0.00068 (≈ 0.00216 µM) | 2600 | 0.00096 (≈ 0.00304 µM)
7 | COc1ccc(/C=C\c2cc(F)c(F)c(F)c2)c(N)c1 | > 5 |  | 4.3 (≈ 15.4 µM)
8 | COc1ccc(/C=C/c2cc(F)c(F)c(F)c2)cc1N | > 5 | > 40000 | > 5
9 | COc1ccc(/C=C\c2cc(F)c(F)c(F)c2)c([N+](=O)[O-])c1 | > 5 |  | > 5
10 | COc1ccc(/C=C/c2cc(F)c(F)c(F)c2)cc1[N+](=O)[O-] | > 5 | > 40000 | > 5
11 | COc1ccc(/C=C/c2cc(F)c(F)c(F)c2)c(N)c1 | > 5 |  | > 5
12 | COc1ccc(/C=C\c2cc(OC)c(OC)c(OC)c2)c(N)c1 | 0.0012 (≈ 0.00381 µM) | 1400 | 0.0016 (≈ 0.00507 µM)
